The species entered for series [1] is Homo sapiens. The experiment in a line: Selectivity ratio of IC50 for PTP1B (unknown origin) expressed in Escherichia coli BL21(DE3) to IC50 for SHP2 E76A mutant (unknown origin) expressed in Escherichia coli BL21(DE3). Summed up: (§1)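 Ratio of IC50 values from one DIFMUP fluorescence assay (Ex/Em 358/455), room temperature, 0.1 M sodium acetate pH 5.0. His-tagged SHP2 E76A (1.5 nM) or counter-phosphatase purified from E. coli, preincubated 20 min with compound (eight 3-fold dilutions), then DIFMUP added for 20 min. DIFMUP was at Km for each counter-phosphatase. Duplicates; IC50 from at least three independent experiments.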

Series [2] has as its target Dual specificity protein phosphatase 6 (Homo sapiens, UniProt Q16828). The experiment in a line: Inhibition of MKP3 (unknown origin) expressed in Escherichia coli BL21(DE3) using DIFMUP as substrate preincubated for 20 mins followed by substrate addition measured after 20 mins by phosphatase assay. The method, boiled down:
(§2)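 Phosphatases purified from E. coli and run as for SHP2 E76A: 20 min room-temperature preincubation with compound in 0.1 M sodium acetate pH 5.0, then DIFMUP at each enzyme's Km, 20 min, fluorescence 358/455 nm. Eight 3-fold dilutions in duplicate; IC50 from at least three independent experiments.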

The target in series [3] is T1, Tyrosine-protein phosphatase non-receptor type 11 (Homo sapiens) (UniProt Q06124).
T1 sequence (whole entry): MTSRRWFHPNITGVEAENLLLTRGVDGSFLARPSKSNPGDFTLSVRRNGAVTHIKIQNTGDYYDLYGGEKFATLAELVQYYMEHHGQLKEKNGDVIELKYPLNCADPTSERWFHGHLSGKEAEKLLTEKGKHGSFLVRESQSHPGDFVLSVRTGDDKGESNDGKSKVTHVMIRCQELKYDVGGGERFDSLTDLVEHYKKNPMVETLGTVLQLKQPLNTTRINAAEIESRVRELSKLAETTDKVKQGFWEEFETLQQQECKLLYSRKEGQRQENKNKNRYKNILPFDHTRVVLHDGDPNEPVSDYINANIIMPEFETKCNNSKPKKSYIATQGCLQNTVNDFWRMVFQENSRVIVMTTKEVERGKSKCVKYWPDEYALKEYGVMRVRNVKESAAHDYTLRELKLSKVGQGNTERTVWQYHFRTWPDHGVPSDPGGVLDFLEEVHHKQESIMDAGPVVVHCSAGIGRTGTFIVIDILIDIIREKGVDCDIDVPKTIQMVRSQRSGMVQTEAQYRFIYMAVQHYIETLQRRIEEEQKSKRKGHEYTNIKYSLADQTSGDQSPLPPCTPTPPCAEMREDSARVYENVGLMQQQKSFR
The experiment in a line: Allosteric inhibition of SHP2 in human SF268 cells stably expressing Yap-Luc reporter assessed as reduction in YAP transcriptional activity after 12 hrs by Yap-luciferase reporter gene assay. It is filed as cell-based. In general terms: In a reporter assay the amount or activity of a reporter protein is the signal.

Series [4] addresses M-phase inducer phosphatase 1 (Homo sapiens, UniProt P30304). The experiment in a line: Inhibition of CDC25A (unknown origin) expressed in Escherichia coli BL21(DE3) using DIFMUP as substrate preincubated for 20 mins followed by substrate addition measured after 20 mins by phosphatase assay. Summed up:
as §2

In series [5] the target is T1, Tyrosine-protein phosphatase non-receptor type 11 (Homo sapiens). The experiment in a line: Allosteric inhibition of SHP2 in human NCI-H661 cells assessed as downregulation of ERK1/2 activation at 10 uM by Western blot analysis. It is filed as cell-based. Conditions: TDE = time-dependent effect. On the technique in general: A western blot detects proteins with antibodies after separation by electrophoresis.

Series [6] concerns MV4-11. The experiment in a line: Antitumor activity against human MV4-11 cells xenografted in BALB/c mouse assessed as tumor growth inhibition at 30 mg/kg administered qd via oral gavage measured twice weekly relative to control. It is filed as functional. The following applies: MV4-11, po, read-out: TGI. The method, boiled down:
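Female BALB/c nude mice given subcutaneous MV4;11 cells (5×10^6, in 50% phenol red-free matrigel in PBS). Once tumours reached about 230 mm³, mice were randomised to vehicle or oral gavage once daily (10 ml/kg). Tumour volume was measured by caliper in two dimensions twice a week, along with body weight. Data given as mean±sem, with significance assessed on day 14.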

In series [7] the test system is MV4-11. The experiment in a line: Antiproliferative activity against human MV4-11 cells at 3 to 6 uM after 2 days by CellTiter-Glo assay. In kind it is functional, cell-based. The method, boiled down: (§3)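 3000 cells/well in 96-well plates, grown overnight, then inhibitor at indicated concentrations for 2 days (48 h). Viability by CellTiter-Glo; mean±s.d., n=3.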

Series [8] concerns the target Tyrosine-protein phosphatase non-receptor type 6 (Homo sapiens, UniProt P29350). The experiment in a line: Inhibition of SHP1 (unknown origin) expressed in Escherichia coli BL21(DE3) using DIFMUP as substrate preincubated for 20 mins followed by substrate addition measured after 20 mins by phosphatase assay. Summed up:
as §2

For series [9], the species on record is Homo sapiens. The experiment in a line: Selectivity ratio of IC50 for SHP1 (unknown origin) expressed in Escherichia coli BL21(DE3) to IC50 for SHP2 E76A mutant (unknown origin) expressed in Escherichia coli BL21(DE3). The method, boiled down: as §1
In series [10] the target is T1, Tyrosine-protein phosphatase non-receptor type 11 (Homo sapiens). The experiment in a line: Allosteric inhibition of SHP2 in human SF268 cells assessed as upregulation of YAP phosphorylation up to 20 uM after 2 hrs by Western blot analysis. In kind it is cell-based. Summed up: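 SF268 cells given DMSO or inhibitor for 2 h. YAP immunoprecipitated and immunoblotted with pY-100 phosphotyrosine antibody, which detects the single YXXP tyrosine Y357.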

The nature of series [11]: Oral bioavailability in nu/nu mouse at 10 mg/kg measured up to 24 hrs postdose by LC/MS/MS analysis. It is filed as ADME, organism-based. Conditions: in vivo. Summed up: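 Female nu/nu nude mice dosed IV via tail vein at 5 mg/kg or orally at 10 mg/kg. Blood sampled at 0.083, 0.25, 0.5, 1, 2, 4, 8 and 24 h post-dose (orbital sinus, terminal cardiac puncture; EDTA-2K). Plasma separated at 4 °C, precipitated with acetonitrile containing internal standard, quantified by LC/MS/MS.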

A further series relates to SF-268. The experiment in a line: Effect on YAP gene expression in human SF268 cells at 10 to 20 uM after 2 hrs by qRT-PCR analysis. In kind it is functional, cell-based. Summed up: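 SF268 cells exposed to DMSO, 10 μM or 20 μM inhibitor for 2 h. RNA extracted, reverse-transcribed, and CTGF, CYR61, ANKRD1 and YAP mRNA quantified by qPCR; mean±s.d., n=3.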
In a further series the test system is BT-474. The experiment in a line: Antiproliferative activity against human BT474 cells at 3 to 6 uM after 2 days by CellTiter-Glo assay. In kind it is functional, cell-based. Summed up: as §3
For orientation: Cellular ATP, detected with luciferase, serves as a proxy for viable cell number.

Series [12] is described as follows: Allosteric inhibition of SHP2 E76A mutant (unknown origin) expressed in Escherichia coli BL21(DE3) using DIFMUP as substrate preincubated for 20 mins followed by substrate addition measured after 20 mins by phosphatase assay. Set-up: species or system Homo sapiens. The method, boiled down: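 His-tagged SHP2 constructs expressed in E. coli BL21(DE3) (0.5 mM IPTG, 5 h, 30 °C) and Ni-column purified. 1.5 nM enzyme preincubated 20 min at room temperature with compound in 0.1 M sodium acetate pH 5.0. DIFMUP then added, 20 min further, fluorescence at 358/455 nm. Eight 3-fold dilutions, duplicate wells, IC50 from at least three independent experiments.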

The source made the active and inactive calls. No cut-off for these calls is given here.

Chain of M-phase inducer phosphatase 1 (P30304 whole entry): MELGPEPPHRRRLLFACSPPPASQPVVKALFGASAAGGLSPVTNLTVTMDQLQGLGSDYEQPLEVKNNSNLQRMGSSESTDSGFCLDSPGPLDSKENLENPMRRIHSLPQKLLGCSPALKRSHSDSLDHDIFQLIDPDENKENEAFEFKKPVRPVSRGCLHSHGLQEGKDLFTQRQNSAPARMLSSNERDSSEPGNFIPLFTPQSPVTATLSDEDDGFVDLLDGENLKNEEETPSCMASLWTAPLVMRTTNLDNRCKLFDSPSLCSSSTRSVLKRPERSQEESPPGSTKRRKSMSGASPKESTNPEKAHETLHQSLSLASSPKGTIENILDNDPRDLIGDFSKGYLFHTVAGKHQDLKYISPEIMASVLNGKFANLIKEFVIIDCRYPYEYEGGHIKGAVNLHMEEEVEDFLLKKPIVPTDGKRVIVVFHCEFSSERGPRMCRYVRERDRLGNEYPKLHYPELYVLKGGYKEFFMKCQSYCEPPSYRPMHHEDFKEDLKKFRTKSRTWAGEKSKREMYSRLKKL
Chain of Dual specificity protein phosphatase 6 (Q16828 whole entry): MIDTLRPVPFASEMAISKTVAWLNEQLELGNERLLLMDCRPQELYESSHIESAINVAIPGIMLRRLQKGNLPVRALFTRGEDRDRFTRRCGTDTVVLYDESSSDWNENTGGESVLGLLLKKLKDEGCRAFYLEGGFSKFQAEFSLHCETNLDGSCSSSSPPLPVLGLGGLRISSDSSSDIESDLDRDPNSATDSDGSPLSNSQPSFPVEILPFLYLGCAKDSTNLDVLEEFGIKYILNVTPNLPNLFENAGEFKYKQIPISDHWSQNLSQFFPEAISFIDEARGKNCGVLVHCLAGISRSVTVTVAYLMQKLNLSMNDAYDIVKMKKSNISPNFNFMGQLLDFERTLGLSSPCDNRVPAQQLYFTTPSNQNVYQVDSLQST
Chain of Tyrosine-protein phosphatase non-receptor type 6 (P29350 whole entry): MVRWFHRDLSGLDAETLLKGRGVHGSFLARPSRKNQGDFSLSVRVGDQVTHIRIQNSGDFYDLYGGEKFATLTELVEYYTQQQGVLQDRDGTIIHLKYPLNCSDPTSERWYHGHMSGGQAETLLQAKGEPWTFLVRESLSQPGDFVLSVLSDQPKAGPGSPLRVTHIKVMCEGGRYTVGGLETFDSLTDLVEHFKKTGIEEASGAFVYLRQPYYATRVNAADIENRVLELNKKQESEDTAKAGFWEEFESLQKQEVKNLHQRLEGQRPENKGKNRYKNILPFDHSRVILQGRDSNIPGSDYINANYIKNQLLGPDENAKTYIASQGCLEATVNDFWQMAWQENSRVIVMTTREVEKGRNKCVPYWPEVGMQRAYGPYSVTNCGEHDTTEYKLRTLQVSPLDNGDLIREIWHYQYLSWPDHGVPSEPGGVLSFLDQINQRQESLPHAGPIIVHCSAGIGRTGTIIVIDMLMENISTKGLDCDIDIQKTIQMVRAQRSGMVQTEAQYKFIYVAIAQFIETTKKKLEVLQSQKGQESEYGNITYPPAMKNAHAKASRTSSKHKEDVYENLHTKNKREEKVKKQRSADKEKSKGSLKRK

On to `CC1(N)CCN(c2nc(-c3ccc4cc(Br)ccc4c3)cs2)CC1`, for which the Ratio IC50 was more than 30 in the series listed under Homo sapiens [1] and 48 in the series listed under Homo sapiens [9]. The concentration for half-maximal inhibition (IC50) in series [2] was more than 100 µM; in [4] it was 27.5 µM; in series [8], 34.6 µM; in series [12], 710 nM. Moreover, the inhibition result in series [3] was “Dose-dependent effect”; in [5] it was “Tde”. The inhibition in vivo at 30 mg/kg in the series with MV4-11 [6] is 56%. Besides, the result in the series on MV4-11 [7] and in the series on BT-474 was Active. Also, in [10], the inhibition result was “Active”. Also, in series [11], the bioavailability amounted to 67%. Further, the outcome in the series on SF-268 was inactive.

A word on the IC50: it is the concentration at which inhibition is half-maximal. A low value points to greater potency. Broadly, the bioavailability is the share of a dose that reaches the circulation, judged against a reference dose that is usually intravenous. A high value points to much systemic uptake.

Source of the values: ChEMBL document CHEMBL4028906, “Allosteric Inhibitors of SHP2 with Therapeutic Potential for Cancer Treatment” (J Med Chem, 2017).
